According to ChEMBL document CHEMBL1145027, “Design and synthesis of statine-based cell-permeable peptidomimetic inhibitors of human beta-secretase” (J Med Chem, 2003):
Where a SMILES comes first, the peptide text is derived from it. [ ]: non-standard residue; d: D form. Sta = CC(C)C[C@H](N)[C@@H](O)CC(=O)O

Target: Beta-secretase 1 (Homo sapiens, UniProt P56817)
Assay: Inhibition of human beta-secretase (BACE) in MBP-C125 assay
Summary of the method: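 BACE activity measured with maltose-binding protein fused C-125 (MBP-C125) substrate; IC50 taken as the concentration giving 50% inhibition of enzyme activity, averaged from two or more runs.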

Sequence of Beta-secretase 1 (P56817 whole entry): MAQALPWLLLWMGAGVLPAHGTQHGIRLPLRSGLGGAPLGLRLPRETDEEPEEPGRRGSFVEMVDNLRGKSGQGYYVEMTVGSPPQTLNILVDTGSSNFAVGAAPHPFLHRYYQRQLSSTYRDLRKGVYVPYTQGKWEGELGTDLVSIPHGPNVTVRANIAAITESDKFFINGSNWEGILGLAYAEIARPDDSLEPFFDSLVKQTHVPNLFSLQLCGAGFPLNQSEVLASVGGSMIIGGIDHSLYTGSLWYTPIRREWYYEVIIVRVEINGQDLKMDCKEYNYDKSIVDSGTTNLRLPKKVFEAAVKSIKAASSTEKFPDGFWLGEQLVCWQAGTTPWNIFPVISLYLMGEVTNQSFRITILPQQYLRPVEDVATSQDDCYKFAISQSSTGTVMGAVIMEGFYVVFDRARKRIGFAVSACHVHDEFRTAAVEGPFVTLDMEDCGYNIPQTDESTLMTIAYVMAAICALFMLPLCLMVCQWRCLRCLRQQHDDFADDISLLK

Structure (SMILES) | IC50 [µM]
CSCC[C@H](NC(=O)[C@@H](NC(=O)OC(C)(C)C)C(C)C)C(=O)NC(CC(C)C)[C@@H](O)CC(=O)N[C@@H](C(=O)NCc1ccc(C(=O)O)cc1)C(C)C (stereo partly specified) | 4
CSCC[C@H](NC(=O)[C@@H](NC(=O)OC(C)(C)C)C(C)C)C(=O)NC(CC(C)C)[C@@H](O)CC(=O)N[C@@H](C(=O)NCc1ccncc1)C(C)C (stereo partly specified) | > 100
CC(C)C[C@H](NC(=O)C(O)c1cccc2ccccc12)[C@@H](O)CC(=O)N[C@H](C(=O)NC1C[C@@H](C(=O)O)C[C@@H](C(=O)O)C1)C(C)C (stereo partly specified) | 3
CO[C@](C)(C(=O)NC(CC(C)C)[C@@H](O)CC(=O)N[C@@H](C(=O)N[C@H](C)C(=O)N[C@H](CCC(=O)O)C(=O)N[C@H](Cc1ccccc1)C(=O)O)C(C)C)c1ccccc1 (stereo partly specified) | 41
CC(C)CC(NC(=O)Cc1cccc2ccccc12)[C@@H](O)CC(=O)N[C@@H](C(=O)N[C@H](C)C(=O)N[C@H](CCC(=O)O)C(=O)N[C@H](Cc1ccccc1)C(=O)O)C(C)C (stereo partly specified) | 42
COC(=O)[C@@H]1CC(NC(=O)[C@H](NC(=O)C[C@H](O)[C@@H](Cc2cc(F)cc(F)c2)NC(=O)C(O)c2ccccc2-c2ccccc2)C(C)C)C[C@H](C(=O)OC)C1 (single isomer, unassigned; isomer 2) | 10
CC(C)CC(NC(=O)Cc1ccc(-c2ccccc2)cc1)[C@@H](O)CC(=O)N[C@@H](C(=O)N[C@H](C)C(=O)N[C@H](CCC(=O)O)C(=O)N[C@H](Cc1ccccc1)C(=O)O)C(C)C (stereo partly specified) | 56
CC(C)CC(NC(=O)Cc1ccc(F)cc1F)[C@@H](O)CC(=O)N[C@@H](C(=O)N[C@H](C)C(=O)N[C@H](CCC(=O)O)C(=O)N[C@H](Cc1ccccc1)C(=O)O)C(C)C (stereo partly specified) | 140
CC(C)C[C@H](NC(=O)C(O)c1ccccc1Br)[C@@H](O)CC(=O)N[C@H](C(=O)NCc1ccc(C(=O)O)cc1)C(C)C (stereo partly specified) | 40
CC(C)CC(NC(=O)C(O)c1ccccc1OCc1ccccc1)[C@@H](O)CC(=O)N[C@@H](C(=O)N[C@H](C)C(=O)N[C@H](CCC(=O)O)C(=O)N[C@H](Cc1ccccc1)C(=O)O)C(C)C (stereo partly specified) | 11
CSCC[C@H](NC(=O)[C@@H](NC(=O)OC(C)(C)C)C(C)C)C(=O)NC(CC(C)C)[C@@H](O)CC(=O)N[C@@H](C(=O)NC1C[C@@H](C(=O)O)C[C@@H](C(=O)O)C1)C(C)C (stereo partly specified) | 0.3
CSCC[C@H](NC(=O)[C@@H](NC(=O)OC(C)(C)C)C(C)C)C(=O)NC(CC(C)C)[C@@H](O)CC(=O)N[C@@H](C(=O)NCc1ccc2c(c1)OCO2)C(C)C (stereo partly specified) | > 100
COC(=O)[C@@H]1CC(NC(=O)[C@H](NC(=O)C[C@H](O)C(CC(C)C)NC(=O)[C@H](CCSC)NC(=O)[C@@H](NC(=O)OC(C)(C)C)C(C)C)C(C)C)C[C@H](C(=O)OC)C1 (stereo partly specified) | 10
CC(C)CC(NC(=O)CCCOc1ccccc1)[C@@H](O)CC(=O)N[C@@H](C(=O)N[C@H](C)C(=O)N[C@H](CCC(=O)O)C(=O)N[C@H](Cc1ccccc1)C(=O)O)C(C)C (stereo partly specified) | 25
COC(=O)CCCCC(=O)NC(CC(C)C)[C@@H](O)CC(=O)N[C@@H](C(=O)N[C@H](C)C(=O)N[C@H](CCC(=O)O)C(=O)N[C@H](Cc1ccccc1)C(=O)O)C(C)C (stereo partly specified) | 50
CCCCOc1ccc(C(=O)NC(CC(C)C)[C@@H](O)CC(=O)N[C@@H](C(=O)N[C@H](C)C(=O)N[C@H](CCC(=O)O)C(=O)N[C@H](Cc2ccccc2)C(=O)O)C(C)C)cc1 (stereo partly specified) | 27
CSCC[C@H](NC(=O)[C@@H](NC(=O)OC(C)(C)C)C(C)C)C(=O)NC(CC(C)C)[C@@H](O)CC(=O)N[C@@H](C(=O)NCCC(=O)O)C(C)C (stereo partly specified) | 30
CC(C)C[C@H](NC(=O)C(O)c1cccc2ccccc12)[C@@H](O)CC(=O)N[C@H](C(=O)NCc1ccc(C(=O)O)cc1)C(C)C (stereo partly specified) | 50
CSCC[C@H](NC(=O)[C@@H](NC(=O)OC(C)(C)C)C(C)C)C(=O)NC(CC(C)C)[C@@H](O)CC(=O)N[C@@H](C(=O)NO)C(C)C (stereo partly specified) | 94
CSCC[C@H](NC(=O)[C@@H](NC(=O)OC(C)(C)C)C(C)C)C(=O)NC(CC(C)C)[C@@H](O)CC(=O)N[C@@H](C(=O)NCc1cccc(C(=O)O)c1)C(C)C (stereo partly specified) | 4

Structure (SMILES) | IC50 [µM]
CC(C)CC(NC(=O)C(O)c1cccc(Oc2ccccc2)c1)[C@@H](O)CC(=O)N[C@@H](C(=O)N[C@H](C)C(=O)N[C@H](CCC(=O)O)C(=O)N[C@H](Cc1ccccc1)C(=O)O)C(C)C (stereo partly specified) | 6
CC(C)CC(NC(=O)C(O)c1cccc2ccccc12)[C@@H](O)CC(=O)N[C@@H](C(=O)N[C@H](C)C(=O)N[C@H](CCC(=O)O)C(=O)N[C@H](Cc1ccccc1)C(=O)O)C(C)C (stereo partly specified) | 4
CSCC[C@H](NC(=O)[C@@H](NC(C)=O)C(C)C)C(=O)N[C@@H](CC(C)C)[C@@H](O)CC(=O)N[C@H](C(=O)N[C@@H](C)C(=O)N[C@@H](CCC(=O)O)C(=O)N[C@@H](Cc1ccccc1)C(=O)O)C(C)C (Ac-VM[Sta]VAEF-OH) | 0.3
CC(C)CC(NC(=O)Cc1ccccc1)[C@@H](O)CC(=O)N[C@@H](C(=O)N[C@H](C)C(=O)N[C@H](CCC(=O)O)C(=O)N[C@H](Cc1ccccc1)C(=O)O)C(C)C (stereo partly specified) | 130
CSCC[C@H](NC(=O)[C@@H](NC(=O)OC(C)(C)C)C(C)C)C(=O)NC(CC(C)C)[C@@H](O)CC(=O)N[C@@H](C(=O)NC1CCCCC1)C(C)C (stereo partly specified) | > 200
CSCC[C@H](NC(=O)[C@@H](NC(=O)OC(C)(C)C)C(C)C)C(=O)NC(CC(C)C)[C@@H](O)CC(=O)N[C@@H](C(=O)NCc1cccc(OCC(=O)O)c1)C(C)C (stereo partly specified) | 5
CC(C)CC(NC(=O)c1ccc2ccccc2c1)[C@@H](O)CC(=O)N[C@@H](C(=O)N[C@H](C)C(=O)N[C@H](CCC(=O)O)C(=O)N[C@H](Cc1ccccc1)C(=O)O)C(C)C (stereo partly specified) | 48
CC(C)CC(NC(=O)C(O)c1ccccc1Oc1ccccc1)[C@@H](O)CC(=O)N[C@@H](C(=O)N[C@H](C)C(=O)N[C@H](CCC(=O)O)C(=O)N[C@H](Cc1ccccc1)C(=O)O)C(C)C (stereo partly specified) | 14
CC(C)CC(NC(=O)[C@@H](O)c1ccccc1)[C@@H](O)CC(=O)N[C@@H](C(=O)N[C@H](C)C(=O)N[C@H](CCC(=O)O)C(=O)N[C@H](Cc1ccccc1)C(=O)O)C(C)C (stereo partly specified) | 17
CC(C)Cc1ccc(C(=O)NC(CC(C)C)[C@@H](O)CC(=O)N[C@@H](C(=O)N[C@H](C)C(=O)N[C@H](CCC(=O)O)C(=O)N[C@H](Cc2ccccc2)C(=O)O)C(C)C)cc1 (stereo partly specified) | 28
CSCC[C@H](NC(=O)[C@@H](NC(=O)OC(C)(C)C)C(C)C)C(=O)NC(CC(C)C)[C@@H](O)CC(=O)N[C@@H](C(=O)NCCCC(=O)O)C(C)C (stereo partly specified) | 47
CSCC[C@H](NC(=O)[C@@H](NC(=O)OC(C)(C)C)C(C)C)C(=O)NC(CC(C)C)[C@@H](O)CC(=O)N[C@@H](C(=O)NCc1ccccc1)C(C)C (stereo partly specified) | > 200
COc1cc(CC(=O)NC(CC(C)C)[C@@H](O)CC(=O)N[C@@H](C(=O)N[C@H](C)C(=O)N[C@H](CCC(=O)O)C(=O)N[C@H](Cc2ccccc2)C(=O)O)C(C)C)cc(OC)c1OC (stereo partly specified) | 94
COC(=O)[C@@H]1CC(NC(=O)[C@@H](NC(=O)C[C@H](O)[C@H](CC(C)C)NC(=O)C(O)c2cccc3ccccc23)C(C)C)C[C@H](C(=O)OC)C1 (stereo partly specified) | 140
CC(C)CC(NC(=O)C(O)c1ccccc1Br)[C@@H](O)CC(=O)N[C@@H](C(=O)N[C@H](C)C(=O)N[C@H](CCC(=O)O)C(=O)N[C@H](Cc1ccccc1)C(=O)O)C(C)C (stereo partly specified) | 3
COC(=O)CCCNC(=O)[C@H](NC(=O)C[C@H](O)C(CC(C)C)NC(=O)[C@H](CCSC)NC(=O)[C@@H](NC(=O)OC(C)(C)C)C(C)C)C(C)C (stereo partly specified) | 47
CCCCNC(=O)[C@H](NC(=O)C[C@H](O)C(CC(C)C)NC(=O)[C@H](CCSC)NC(=O)[C@@H](NC(=O)OC(C)(C)C)C(C)C)C(C)C (stereo partly specified) | > 200
COC(=O)[C@@H]1CC(NC(=O)[C@H](NC(=O)C[C@H](O)[C@@H](Cc2cc(F)cc(F)c2)NC(=O)C(O)c2ccccc2-c2ccccc2)C(C)C)C[C@H](C(=O)OC)C1 (single isomer, unassigned; isomer 1) | 0.12
CO[C@H](C(=O)NC(CC(C)C)[C@@H](O)CC(=O)N[C@@H](C(=O)N[C@H](C)C(=O)N[C@H](CCC(=O)O)C(=O)N[C@H](Cc1ccccc1)C(=O)O)C(C)C)c1ccccc1 (stereo partly specified) | 28

Tested on: HEK293
Assay: Inhibition of A beta-secretion in transfected human embryonic kidney (HEK293) cells
Format: functional, cell-based
Summary of the method: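 Transfected HEK-293 cells incubated with inhibitor; Aβ secretion measured and EC50 taken as the concentration giving 50% inhibition of Aβ production.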

Structure (SMILES) | EC50 [µM]
COC(=O)[C@@H]1CC(NC(=O)[C@H](NC(=O)C[C@H](O)[C@@H](Cc2cc(F)cc(F)c2)NC(=O)C(O)c2ccccc2-c2ccccc2)C(C)C)C[C@H](C(=O)OC)C1 (single isomer, unassigned; isomer 2) | > 10
COC(=O)[C@@H]1CC(NC(=O)[C@H](NC(=O)C[C@H](O)[C@@H](Cc2cc(F)cc(F)c2)NC(=O)C(O)c2ccccc2-c2ccccc2)C(C)C)C[C@H](C(=O)OC)C1 (single isomer, unassigned; isomer 1) | 4
